Source: ChEMBL document CHEMBL1140908, “New insights into the design of inhibitors of human S-adenosylmethionine decarboxylase: studies of adenine C8 substitution in structural analogues of S-adenosylmethionine” (J Med Chem, 2009)
pIC50: −log10 of the molar value.

Biological target: T1, S-adenosylmethionine decarboxylase proenzyme (Homo sapiens, UniProt P17707)
T1 sequence (P17707 whole entry): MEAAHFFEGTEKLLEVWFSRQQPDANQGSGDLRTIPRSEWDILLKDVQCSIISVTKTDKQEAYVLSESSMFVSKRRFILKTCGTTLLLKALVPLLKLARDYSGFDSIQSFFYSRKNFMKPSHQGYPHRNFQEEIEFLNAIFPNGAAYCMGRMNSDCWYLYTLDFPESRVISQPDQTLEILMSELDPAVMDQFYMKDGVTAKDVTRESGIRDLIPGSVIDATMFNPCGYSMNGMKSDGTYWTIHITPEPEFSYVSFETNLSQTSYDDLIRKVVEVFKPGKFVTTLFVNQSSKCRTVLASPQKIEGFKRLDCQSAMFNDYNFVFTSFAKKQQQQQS
Assay: Inhibition of human C-terminal His-tagged AdoMetDC assessed as release of 14CO2 from S-adenosyl-L-[carboxy-14C]methionine
How it was run: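 Enzyme: human AdoMetDC from a pQE30 plasmid with the (H)6 tag at the C-terminus in place of the terminal -QQQQQS. Expressed in E. coli JM109 with IPTG induction overnight at 15 °C, then purified on Talon resin and Sephadex G-75 in putrescine-containing buffer. Assay used 1 nM enzyme, no inhibitor plus at least five inhibitor concentrations. IC50 came from curve fits of concentration versus % inhibition.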

SMILES | pIC50
Cc1nc2c(N)ncnc2n1[C@@H]1O[C@H](C[S+](C)C)[C@@H](O)[C@H]1O | 5.52
CNc1nc2c(N)ncnc2n1[C@@H]1O[C@H](CN(C)CCCCON)[C@@H](O)[C@H]1O | 7.31

Biological target: T2, S-adenosylmethionine decarboxylase proenzyme (Homo sapiens) (UniProt P17707)
T2 sequence (whole entry): T1 sequence (P17707 whole entry)
Assay: Inhibition of human C-terminal His-tagged AdoMetDC assessed as release of 14CO2 from S-adenosyl-L-[carboxy-14C]methionine at 100 uM

inhibition | SMILES
< 5% | CNCCCNC[C@H]1O[C@@H](n2c(-c3ccccc3)nc3c(N)ncnc32)[C@H](O)[C@@H]1O
< 5% | CN(CCON)C[C@H]1O[C@@H](n2c(-c3ccccc3)nc3c(N)ncnc32)[C@H](O)[C@@H]1O
< 5% | CN(CCCN)C[C@H]1O[C@@H](n2c(-c3ccccc3)nc3c(N)ncnc32)[C@H](O)[C@@H]1O
< 5% | CN(CCN)C[C@H]1O[C@@H](n2cnc3c(N)ncnc32)[C@H](O)[C@@H]1O
< 5% | CN(CCCCON)C[C@H]1O[C@@H](n2c(-c3ccccc3)nc3c(N)ncnc32)[C@H](O)[C@@H]1O

The next lines start with the compound.

SMILES | inhibition
CNCCCNC[C@H]1O[C@@H](n2c(NC)nc3c(N)ncnc32)[C@H](O)[C@@H]1O | < 5%
Cc1nc2c(N)ncnc2n1[C@@H]1O[C@H](CN(C)CC(N)=O)[C@@H](O)[C@H]1O | < 5%
CN(CCNC(=N)N)C[C@H]1O[C@@H](n2cnc3c(N)ncnc32)[C@H](O)[C@@H]1O | < 5%
CNCCNC[C@H]1O[C@@H](n2c(C)nc3c(N)ncnc32)[C@H](O)[C@@H]1O | < 5%
CNCCNC[C@H]1O[C@@H](n2cnc3c(N)ncnc32)[C@H](O)[C@@H]1O | < 5%
